Calls of active or inactive are those of the source. The calls are words filed in the database; no cut-off is given here.
What was measured:
Spodoptera littoralis [1] = assay: Insecticidal activity against Spodoptera littoralis worm third-instar larvae grown on compound pre-treated caster bean leaves assessed as larval weight gain at 0.5 mg of ai/L as Rimon EC formulation measured 8 days post compound treatment relative to untreated control; format: functional
Spodoptera littoralis [2] = assay: Insecticidal activity against Spodoptera littoralis worm third-instar larvae grown on compound pre-treated caster bean leaves assessed as larval mortality at 0.5 mg of ai/L as Rimon EC formulation measured 8 days post compound treatment; format: functional
Method in brief: (§1)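 Castor bean leaves treated at 0.25 or 0.5 mg ai/L formulation and fed to S. littoralis third instars (11 ± 1 mg) for 4 days, then moved to untreated leaves for 4 more days. Larval mortality scored at day 4 and day 8.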

Bemisia tabaci [3] = assay: Insecticidal activity against Bemisia tabaci (sweet potato whitefly) nymphs assessed as suppression of larval pupation at 0.3 mg of ai/ha; format: functional, organism-based
Spodoptera littoralis [4] = assay: Insecticidal activity against Spodoptera littoralis worm third-instar larvae grown on compound pre-treated caster bean leaves assessed as larval mortality at 0.5 mg of ai/L as Rimon EC formulation measured 4 days post compound treatment; format: functional; method in brief: as §1
Mythimna separata [5] = assay: Insecticidal activity against Mythimna separata (Oriental armyworm) second-instar larvae reared on compound pre-treated corn disks assessed as larval mortality at 0.25 mg/L measured 7 days post compound treatment by leaf-dip method; format: functional
Method in brief: (§2)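 Leaf-dip: corn disks dipped 5 s in test solution, air-dried on filter paper, set on agar in 7 cm Petri dishes, with water-dipped disks as controls. Ten second-instar larvae per disk; dishes sealed with ventilated lids and stored inverted. Mortality scored at 7 days and corrected by Abbott's formula when needed. Diflubenzuron run under the same conditions.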

Mythimna separata [6] = assay: Insecticidal activity against Mythimna separata (Oriental armyworm) second-instar larvae reared on compound pre-treated corn disks assessed as larval mortality at 0.125 mg/L measured 7 days post compound treatment by leaf-dip method; format: functional; method in brief: as §2
Spodoptera littoralis [7] = assay: Insecticidal activity against Spodoptera littoralis worm third-instar larvae grown on compound pre-treated caster bean leaves assessed as larval mortality at 0.5 mg of ai/L measured 4 days post compound treatment; format: functional; method in brief: as §1
Spodoptera littoralis [8] = assay: Insecticidal activity against Spodoptera littoralis worm third-instar larvae grown on compound pre-treated caster bean leaves assessed as larval mortality at 0.25 mg of ai/L measured 4 days post compound treatment; format: functional; method in brief: as §1
Spodoptera littoralis [9] = assay: Insecticidal activity against Spodoptera littoralis worm third-instar larvae grown on compound pre-treated caster bean leaves assessed as larval weight gain at 0.25 mg of ai/L measured 8 days post compound treatment relative to untreated control; format: functional
Plutella xylostella = assay: Insecticidal activity against Plutella xylostella (diamondback moth) […] using 5% compound EC formulation at 37.5 g of ai/ha measured after 7 days field trial; format: functional
Spodoptera littoralis [10] = assay: Insecticidal activity against Spodoptera littoralis worm third-instar larvae grown on compound pre-treated caster bean leaves assessed as larval mortality at 0.5 mg of ai/L measured 8 days post compound treatment; format: functional; method in brief: as §1
Spodoptera littoralis [11] = assay: Insecticidal activity against Spodoptera littoralis worm third-instar larvae grown on compound pre-treated caster bean leaves assessed as larval weight gain at 0.5 mg of ai/L measured 8 days post compound treatment relative to untreated control; format: functional
Cnaphalocrocis medinalis = assay: Insecticidal activity against rice leaf roller third-instar larvae using 5% compound EC formulation at 25 g of ai/ha measured after 10 days field plot trial; format: functional, organism-based
Spodoptera littoralis [12] = assay: Insecticidal activity against Spodoptera littoralis worm third-instar larvae grown on compound pre-treated caster bean leaves assessed as larval mortality at 0.25 mg of ai/L measured 8 days post compound treatment; format: functional; method in brief: as §1
Pieris rapae = assay: Insecticidal activity against imported cabbage worm measured 7 days after application of compound at 2000 diluent 5% EC; format: functional, organism-based
Bemisia tabaci [13] = assay: Insecticidal activity against Bemisia tabaci (sweet potato whitefly) nymphs assessed as effect on larval pupation; format: functional, organism-based
Mythimna separata [14] = assay: Insecticidal activity against Mythimna separata (Oriental armyworm) second-instar larvae reared on compound pre-treated corn disks assessed as larval mortality at 15.625 mg/L measured 7 days post compound treatment by leaf-dip method; format: functional; method in brief: as §2
Mythimna separata [15] = assay: Insecticidal activity against Mythimna separata (Oriental armyworm) second-instar larvae reared on compound pre-treated corn disks assessed as larval mortality at 31.25 mg/L measured 7 days post compound treatment by leaf-dip method; format: functional; method in brief: as §2
Mythimna separata [16] = assay: Insecticidal activity against Mythimna separata (Oriental armyworm) second-instar larvae reared on compound pre-treated corn disks assessed as larval mortality at 62.5 mg/L measured 7 days post compound treatment by leaf-dip method; format: functional; method in brief: as §2
Mythimna separata [17] = assay: Insecticidal activity against Mythimna separata (Oriental armyworm) second-instar larvae reared on compound pre-treated corn disks assessed as larval mortality at 10 mg/L measured 7 days post compound treatment by leaf-dip method; format: functional; method in brief: as §2
Mythimna separata [18] = assay: Insecticidal activity against Mythimna separata (Oriental armyworm) second-instar larvae reared on compound pre-treated corn disks assessed as larval mortality at 5 mg/L measured 7 days post compound treatment by leaf-dip method; format: functional; method in brief: as §2
Mythimna separata [19] = assay: Insecticidal activity against Mythimna separata (Oriental armyworm) second-instar larvae reared on compound pre-treated corn disks assessed as larval mortality at 12.5 mg/L measured 7 days post compound treatment by leaf-dip method; format: functional; method in brief: as §2
Mythimna separata [20] = assay: Insecticidal activity against Mythimna separata (Oriental armyworm) second-instar larvae reared on compound pre-treated corn disks assessed as larval mortality at 50 mg/L measured 7 days post compound treatment by leaf-dip method; format: functional; method in brief: as §2

O=C(NC(=O)c1c(F)cccc1F)Nc1ccc(OC(F)(F)C(F)OC(F)(F)F)c(Cl)c1 (stereo unspecified) [NOVALURON]
Activity (Spodoptera littoralis [1]): 44%
mortality (Spodoptera littoralis [2]): 78%
Activity (Bemisia tabaci [3]): Active
mortality (Spodoptera littoralis [4]): 6%

O=C(NC(=O)c1c(F)cccc1F)Nc1ccc(C(F)(C(F)(F)F)C(F)(F)F)cc1F
mortality at 0.25 µg/mL (Mythimna separata [5]): 100%
mortality at 0.125 µg/mL (Mythimna separata [6]): 63.3%

O=C(NC(=O)c1c(F)cccc1F)Nc1ccc(Cl)cc1 [DIFLUBENZURON]
mortality at 0.25 µg/mL (Mythimna separata [5]): 100%
mortality at 0.125 µg/mL (Mythimna separata [6]): 69.5%

Cc1cc(C(F)(C(F)(F)F)C(F)(F)F)cc(C)c1NC(=O)NC(=O)c1c(F)cccc1F
mortality (Spodoptera littoralis [7]): 18%
mortality (Spodoptera littoralis [8]): 8%
Activity (Spodoptera littoralis [9]): 45%
Activity (Plutella xylostella): >92%
mortality (Spodoptera littoralis [10]): 78%
Activity (Spodoptera littoralis [11]): 31%
mortality at 0.25 µg/mL (Mythimna separata [5]): 80%
Activity (Cnaphalocrocis medinalis): Active
mortality (Spodoptera littoralis [12]): 36%
mortality at 0.125 µg/mL (Mythimna separata [6]): 50%
Activity (Pieris rapae): Active
Activity (Bemisia tabaci [13]): inactive

O=C(NC(=O)c1c(F)cccc1F)Nc1ccc(C(F)(C(F)(F)F)C(F)(F)F)cc1
mortality at 15.625 µg/mL (Mythimna separata [14]): 43.3%
mortality at 31.25 µg/mL (Mythimna separata [15]): 100%

O=C(NC(=O)c1c(F)cccc1F)Nc1ccc(C(F)(C(F)(F)F)C(F)(F)F)c(Br)c1
mortality at 15.625 µg/mL (Mythimna separata [14]): 46.6%
mortality at 31.25 µg/mL (Mythimna separata [15]): 100%

Cc1ccc(NC(=O)NC(=O)c2c(F)cccc2F)c(C(F)(C(F)(F)F)C(F)(F)F)c1
mortality at 62.5 µg/mL (Mythimna separata [16]): 100%
mortality at 31.25 µg/mL (Mythimna separata [15]): 93.3%

O=C(NC(=O)c1c(F)cccc1F)Nc1ccc(Br)cc1C(F)(C(F)(F)F)C(F)(F)F
mortality at 15.625 µg/mL (Mythimna separata [14]): 56.6%
mortality at 31.25 µg/mL (Mythimna separata [15]): 100%

O=C(NC(=O)c1c(F)cccc1F)Nc1ccc(C(F)(C(F)(F)F)C(F)(F)F)c(Cl)c1
mortality at 15.625 µg/mL (Mythimna separata [14]): 86.6%
mortality at 31.25 µg/mL (Mythimna separata [15]): 100%

O=C(NC(=O)c1ccccc1Cl)Nc1ccc(C(F)(C(F)(F)F)C(F)(F)F)cc1
mortality at 10 µg/mL (Mythimna separata [17]): 100%
mortality at 5 µg/mL (Mythimna separata [18]): 66.9%

COc1ccc(NC(=O)NC(=O)c2c(F)cccc2F)c(C(F)(C(F)(F)F)C(F)(F)F)c1
mortality at 62.5 µg/mL (Mythimna separata [16]): 100%
mortality at 31.25 µg/mL (Mythimna separata [15]): 86.6%

Cc1cc(C(F)(C(F)(F)F)C(F)(F)F)ccc1NC(=O)NC(=O)c1c(F)cccc1F
mortality at 15.625 µg/mL (Mythimna separata [14]): 56.6%
mortality at 31.25 µg/mL (Mythimna separata [15]): 100%

O=C(NC(=O)c1ccccc1)Nc1ccc(C(F)(C(F)(F)F)C(F)(F)F)cc1
mortality (Spodoptera littoralis [7]): 18%
mortality (Spodoptera littoralis [8]): 8%
mortality at 10 µg/mL (Mythimna separata [17]): 68.1%
mortality at 12.5 µg/mL (Mythimna separata [19]): 100%
Activity (Spodoptera littoralis [9]): 69%
mortality (Spodoptera littoralis [10]): 22%
Activity (Spodoptera littoralis [11]): 94%
mortality (Spodoptera littoralis [12]): 14%
Activity (Bemisia tabaci [13]): inactive

O=C(NC(=O)c1c(F)cccc1F)Nc1ccc(C(F)(C(F)(F)F)C(F)(F)F)cc1Cl
mortality at 15.625 µg/mL (Mythimna separata [14]): 20%
mortality at 31.25 µg/mL (Mythimna separata [15]): 100%

O=C(NC(=O)c1c(F)cccc1F)Nc1c(F)cc(C(F)(C(F)(F)F)C(F)(F)F)cc1F
mortality at 0.25 µg/mL (Mythimna separata [5]): 100%
mortality at 0.125 µg/mL (Mythimna separata [6]): 62.7%

Cc1cc(C(F)(C(F)(F)F)C(F)(F)F)cc(C)c1NC(=O)NC(=O)c1ccccc1Cl
mortality at 10 µg/mL (Mythimna separata [17]): 69.1%
mortality at 50 µg/mL (Mythimna separata [20]): 100%

Reference: ChEMBL document CHEMBL3044760, “Synthesis and insecticidal activity of heptafluoroisopropyl-containing benzoylphenylurea structures” (2010)
